Legend:
Candida albicans [1] = assay: Anti fungal activity against Candida albicans after 48 hr incubation; type: functional; design: concentration or dose not given beside the values
Procedure, shortened: (§1)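 Agar diffusion on cellulose disks loaded with 200 µg compound each. Bacteria read after 96 h, yeasts after 48 h. Activity is recorded as the radius in mm, or percent, of the inhibition zone. Squalestatin S1 (200 µg/disk) served as control in the yeast assay.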

Candida albicans [2] = assay: Antimicrobial activity against Candida albicans after 48 hr incubation; type: functional; procedure, shortened: as §1
Escherichia coli [3] = assay: Antimicrobial activity against the Escherichia coli after 96 hr incubation; type: functional; design: concentration or dose not given beside the values; procedure, shortened: as §1
Bacillus subtilis [4] = assay: Antimicrobial activity against Bacillus subtilis after 96 hr incubation; type: functional; design: concentration or dose not given beside the values; procedure, shortened: as §1
[5] = tested on: Schizosaccharomyces pombe; assay: (§2) Antimicrobial activity against Schizosaccharomyces pombe after 48 hr incubation; type: functional; design: concentration or dose not given beside the values; procedure, shortened: as §1
Bacillus subtilis [6] = assay: Antimicrobial activity against Bacillus subtilis after 96h incubation; type: functional; procedure, shortened: as §1
Escherichia coli [7] = assay: Antimicrobial activity against Escherichia coli after 96h incubation; type: functional; procedure, shortened: as §1
A2780 = assay: Inhibitory concentration in vitro for cytotoxic activity against A 2780 human ovarian carcinoma cells; type: functional, cell-based
Procedure, shortened: (§3)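 MTT assay in 96-well plates, seeding 400–1000 cells/well. Cells recover 24 h, then drug in medium is added, three wells per dose. Incubate 5 days at 37 °C in 5% CO₂. Add MTT (3 mg/mL) for 3 h, dissolve formazan in DMSO, read at 540 nm minus 620 nm. Percent growth inhibition per dose comes from duplicate experiments, reported as mean and SD; IC50 is derived from these.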

Saccharomyces cerevisiae = assay: Antimicrobial activity against Saccharomyces cerevisiae after 48 hr incubation; type: functional; procedure, shortened: as §1
K562 = assay: Inhibitory concentration in vitro for cytotoxic activity against K 562 human chronic myelogenous leukemia cells; type: functional, cell-based; procedure, shortened: as §3
Staphylococcus aureus [8] = assay: The compound was evaluated for anti microbial activity against Staphylococcus aureus after 96 hr incubation; type: functional; design: concentration or dose not given beside the values; procedure, shortened: as §1
Staphylococcus aureus [9] = assay: Antimicrobial activity against Staphylococcus aureus after 96h incubation; type: functional; procedure, shortened: as §1
[10] = tested on: Schizosaccharomyces pombe; assay: as §2; type: functional; procedure, shortened: as §1

Compound	Inhibition (Candida albicans [1]) [%]	Inhibition (Candida albicans [2]) [mm]	Inhibition (Escherichia coli [3]) [%]	Inhibition (Bacillus subtilis [4]) [%]	Inhibition [5] [%]	Inhibition (Bacillus subtilis [6]) [mm]	Inhibition (Escherichia coli [7]) [mm]	IC50 (A2780) [µM]	Inhibition (Saccharomyces cerevisiae) [mm]	IC50 (K562) [µM]	Inhibition (Staphylococcus aureus [8]) [%]	Inhibition (Staphylococcus aureus [9]) [mm]	Inhibition [10] [mm]
CCCC#Cc1cc(C)oc(=O)c1	12.5	11	25	20.5	32.9	18	22	4.8	0	17.8	23.9	21	29
Cc1cc(C#Cc2ccccc2)cc(=O)o1		0	22.7	21.6	42	19	20	1.8	0	4		0	37
CCCCCCCCc1cc(C)oc(=O)c1	22.7	20	25	21.6	34.1	19	22		0		20.5	18	30
Cc1cc(-c2ccccc2)cc(=O)o1		0	22.7	20.5		18	20	> 50	0	> 50	20.5	18	0
CC(=O)Nc1ccc(C#Cc2cc(C)oc(=O)c2)cc1		0		6.8		6	0		0		18.2	16	0
CCCCc1cc(C)oc(=O)c1		0	25	22.7		20	22	> 50	0	> 50		0	0
Cc1cc(/C=C/c2ccccc2)cc(=O)o1		0	19.3	20.5	20.5	18	17	> 50	0	> 50		0	18
Cc1cc(C#CCOC2CCCCO2)cc(=O)o1 (configuration not stated)	14.8	13	19.3	22.7	20.5	20	17	2.1	0	4	34.1	30	18
Cc1cc(-c2ccc(Cl)cc2)cc(=O)o1		0	22.7	20.5		18	20	> 50	0	> 50	22.7	20	0
CCOCCc1cc(C)oc(=O)c1								> 50		> 50			0
Cc1cc(-c2ccc(C=O)cc2)cc(=O)o1		0	17	20.5	15.9	18	15	19.2	0	26	20.5	18	14
Cc1cc(C#Cc2ccc([N+](=O)[O-])cc2)cc(=O)o1		0		6.8	10.2	6	0		0			0	9
